Sampled rows, rich in hits. Any-hit rate of the full collection: about 3.3%.
Myeloid diff 2: compounds promoting myeloid differentiation; calls only at 10 µM; AID 624256; 360,000 compounds, 1% hits; ER-HoxA9 myeloid progenitors, lysozyme-GFP differentiation, flow cytometry;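 active means normalized GFP-positive differentiation at or above the plate's own cutoff, the solvent-only control mean plus 3 SD; inconclusive means no clear call, values can overlap the other calls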;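 further: cells exposed to compound for four days before flow analysis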
Arr AP2 block: inhibitors of human beta-arrestin and AP2 interaction. 340,000 compounds, 0.31% hits. inhibition, % at 10 µM. FITC-arrestin peptide / GST-AP2 beads, flow cytometry; AP2 beta2 appendage carries R879A mutation;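 active means inhibition above a set limit, near 3 SD of compounds lacking own fluorescence, cut at about 54% in these data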
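System: GST-AP2 R879A glutathione beads. Medium: PBS with 0.05% Tween 20 and 0.1% BSA. Also added: FITC-arrestin peptide, 50 nM. Incubation: 12 min plus 1 h, RT. Measured by: high-throughput flow cytometry of beads, ex 488, em 535 nm. Evaluation: percent drop in bead-associated FITC signal.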
Exocytosis inh: lytic granule exocytosis inhibition; AID 651702; TALL-104 LAMP-1 surface exposure, flow cytometry; cells stimulated with thapsigargin and PMA; inhibition, % at 10 µM; 360,000 compounds, 0.66% hits;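 active means inhibition above about 55%, limit read from the data; inconclusive means no clear call, values can overlap the other calls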
ABCB6 inh MLPCN: inhibitors of human ABC transporter ABCB6 | Q9NP58 | AID 602162 | fluorescence ratio to DMSO, % at 10 µM | 360,000 compounds, 0.19% hits | K562-ABCB6 porphyrin accumulation, flow cytometry, 1 h; stronger effect = lower value;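 active means fluorescence ratio to DMSO below 75%, the collection mean minus 3 SD; inconclusive means too few cells collected in the well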;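 further: signal is porphyrin accumulated inside mitochondria; lower ratio means ABCB6 inhibition with less porphyrin fluorescence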
ATG4B inh: inhibitors of human ATG4B cysteine protease. AID 504462. inhibition, % at 8.33 µM. 340,000 compounds, 0.51% hits. ATG4B cleavage of LC3-PLA2, NBD-HPC fluorescence, 1 h; in the data active means inhibition above about 40%
NRP1-CendR mod: alters CendR peptide binding to human NRP-1; 360,000 compounds, 0.85% hits; O14786; inhibition, % at 25 µM; FAM-RPARPAR peptide binding to NRP-1, fluorescence polarization;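 active means inhibition or corrected inhibition above about 18%, plus a signal ratio from 0.5 to 1.5, limit read from the data, passing the limit was not always enough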
Target sequence (O14786 whole entry, looked up): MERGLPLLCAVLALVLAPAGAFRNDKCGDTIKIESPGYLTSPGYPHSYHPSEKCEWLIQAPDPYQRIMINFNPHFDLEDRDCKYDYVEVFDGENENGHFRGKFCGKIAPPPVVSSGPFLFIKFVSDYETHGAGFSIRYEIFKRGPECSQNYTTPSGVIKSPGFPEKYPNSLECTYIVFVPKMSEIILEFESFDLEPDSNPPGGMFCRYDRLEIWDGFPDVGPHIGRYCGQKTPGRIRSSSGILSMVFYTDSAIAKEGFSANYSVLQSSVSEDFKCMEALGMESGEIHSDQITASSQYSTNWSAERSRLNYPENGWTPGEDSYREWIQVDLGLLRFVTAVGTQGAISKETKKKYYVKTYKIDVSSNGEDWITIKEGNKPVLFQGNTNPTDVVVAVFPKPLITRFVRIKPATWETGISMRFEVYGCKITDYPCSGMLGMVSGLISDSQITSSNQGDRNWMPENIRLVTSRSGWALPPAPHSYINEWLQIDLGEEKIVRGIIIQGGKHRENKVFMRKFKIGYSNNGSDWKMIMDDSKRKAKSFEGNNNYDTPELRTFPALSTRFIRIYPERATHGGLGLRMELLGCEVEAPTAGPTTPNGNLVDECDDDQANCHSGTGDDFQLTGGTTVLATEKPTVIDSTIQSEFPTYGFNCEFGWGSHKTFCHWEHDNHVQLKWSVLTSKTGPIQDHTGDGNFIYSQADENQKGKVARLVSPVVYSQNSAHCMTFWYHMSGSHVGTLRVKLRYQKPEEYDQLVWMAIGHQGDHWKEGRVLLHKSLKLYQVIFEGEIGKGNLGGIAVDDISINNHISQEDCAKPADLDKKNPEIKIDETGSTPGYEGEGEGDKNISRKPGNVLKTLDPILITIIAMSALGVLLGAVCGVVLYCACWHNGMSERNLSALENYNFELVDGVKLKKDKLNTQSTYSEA
Arr-AP2 CP1: human beta-arrestin and AP2 interaction inhibition, cherry pick | shares compounds with Arr AP2 block | 1,300 compounds, 2% hits | inhibition, % at 10 µM | GST-AP2 beads, FITC arrestin peptide binding, flow cytometry; GST-fused beta2-adaptin appendage, R879A mutant;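 active means inhibition above a set limit, roughly 3 SD of non-fluorescent compound noise, cut at about 38% in these data; inactive means inhibition at or below that limit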;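 further: loss of bead fluorescence from 50 nM FITC arrestin peptide bound to appendage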
GST-FITC bead: GST-GSH bead binding interference, counter-screen | shares compounds with Arr AP2 block | GST-fluorescein binding to GSH beads, fluorescence | inhibition, % at 10 µM | 1,300 compounds, 2% hits;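 active means inhibition above 50%, about 3 SD of the inhibition seen with non-fluorescent compounds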;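 further: fluorescein maleimide labelled GST captured on 4 micron glutathione beads; higher means more loss of bead fluorescence from quenching or blocked binding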
Each line names hits and unclear results; the compound was inactive in the other large screens (follow-up assays come after a bar, where shown).

Cc1csc(SCc2nnc(-c3ccc(Cl)cc3)o2)n1	none
Cn1c(=O)n(C)c2cc(N3CCOCC3)c(NC(=O)c3ccc(F)cc3)cc21	none | Arr-AP2 CP1 inactive | GST-FITC bead inactive
O=C(N/C(=C/c1ccc(Br)cc1)C(=O)N1CCOCC1)c1cccs1	none
CC(=O)c1ccc(-n2ccc(=O)cc2)cc1	Arr AP2 block 60 | Arr-AP2 CP1 inactive | GST-FITC bead inactive
C/C(=C\c1ccccc1)C(=O)Nc1nc2ccc([N+](=O)[O-])cc2s1	none
Cc1ccc(N2C(=N)/C(=C3/Nc4ccccc4S3)C(c3ccccc3)C2=O)cc1 (centres undefined)	Arr AP2 block 56 | Arr-AP2 CP1 inactive | GST-FITC bead inactive
CC(=O)Nc1ccc(S(=O)(=O)NC(C(=O)O)C(C)O)cc1 (centres undefined)	Arr AP2 block 54.5 | Arr-AP2 CP1 inactive | GST-FITC bead inactive
CCn1c(=O)n(CC(=O)Nc2cc(OC)c(OC)c(OC)c2)c(=O)c2ccccc21	none | Arr-AP2 CP1 inactive | GST-FITC bead inactive
CCN(CC)c1cc2c(c3c1ccn3C)C1CCC2O1 (centres undefined)	none (no result: Arr AP2 block, ATG4B inh)
CN(C)C(CNC(=O)c1cc(S(=O)(=O)N2CCOCC2)ccc1F)c1cccs1 (centres undefined)	none
O=C(c1ccco1)N1CCN(S(=O)(=O)c2ccc3c(c2)OCCO3)CC1	Arr AP2 block 96 | Arr-AP2 CP1 inactive | GST-FITC bead inactive
CS(=O)(=O)Cc1ccc(C(=O)N2CCN(C(=O)c3cccs3)CC2)cc1	none
CCOC(=O)C1=C(COC(=O)CCc2ccc(F)cc2)NC(=O)NC1C (centres undefined)	none | Arr-AP2 CP1 inactive | GST-FITC bead inactive
CCn1cc(CN2CCC(n3nccc3NC(=O)C3CCCC3)CC2)cn1	none
CC(=O)c1ccccc1NC(=O)c1cc(S(=O)(=O)N2CCOCC2)ccc1N1CCCC1	none | Arr-AP2 CP1 inactive | GST-FITC bead inactive
COc1ccc(C(=O)N(C)Cc2ccc(C)o2)cc1OC1CCN(C(C)=O)CC1	Arr AP2 block 61.1 | Arr-AP2 CP1 inactive | GST-FITC bead inactive
COc1ccc(S(=O)(=O)N2CCOCC2)cc1NC(=O)Cc1ccc2c(c1)OCCO2	none
CCOc1ccccc1NC(=O)CCCn1cc([N+](=O)[O-])cn1	none
CS(=O)(=O)N1CCN(C(=O)c2ccc(Cl)s2)CC1	none
Cc1cc(C)cc(NC(=O)Cn2c(=O)oc3cc(S(=O)(=O)N4CC(C)CC(C)C4)ccc32)c1 (centres undefined)	Arr AP2 block 97 | Arr-AP2 CP1 inactive | GST-FITC bead inactive
CCCCN1C(=O)C(C#N)CC2=C1CC(C)(C)CC2=O (centres undefined)	none
O=C(COc1ccc(Cl)cc1Br)N1CCN(c2ncccn2)CC1	none
CCC(C)N(C(=O)COC(=O)c1ccccc1SCC(=O)N1CCCC1)C1CCS(=O)(=O)C1 (centres undefined)	Arr AP2 block 54.4 | Arr-AP2 CP1 inactive | GST-FITC bead inactive
Cc1ccc(OCc2ccc(C(=O)NN)o2)cc1C	none
O=C(OCc1ccc(F)cc1)c1ccc2c(c1)-c1ccccc1C2=O	Arr AP2 block 94.1 | Arr-AP2 CP1 inactive | GST-FITC bead inactive
CC(=O)c1cccc(-c2ccnc3c2CC(C(=O)Nc2cccnc2)O3)c1 (centres undefined)	none (no result: Arr AP2 block, ATG4B inh)
Clc1ccccc1CN1CCN(c2ncccn2)CC1	Arr AP2 block 58 (no result: Myeloid diff 2) | Arr-AP2 CP1 inactive | GST-FITC bead inactive
CN1CCN(c2ccc(-c3cccc(NC(=O)COc4ccccc4)c3)nn2)CC1	none
CCSc1nc(N2CCOCC2)c2c(c1C#N)CC(C)(C)N(C)C2	Arr AP2 block 54 | Arr-AP2 CP1 inactive | GST-FITC bead inactive
Cc1ccc(-c2nc3ccccc3s2)cc1NC(=O)c1ccc2c(c1)OCO2	Arr AP2 block 58.2 | Arr-AP2 CP1 inactive | GST-FITC bead inactive
CC(C)c1ccc2[nH]c(O)c(N=NC(=O)c3cccc(S(=O)(=O)Nc4ccccc4Cl)c3)c2c1	Arr AP2 block 100 | Arr-AP2 CP1 inactive | GST-FITC bead inactive
COc1ccc(CCNC(=O)c2cc(S(=O)(=O)N3CCOCC3)ccc2N2CCCC2)cc1OC	none | Arr-AP2 CP1 inactive | GST-FITC bead inactive
CCN(C(=O)Cn1cnc2c1c(=O)n(C)c(=O)n2C)C1CCCCC1	Arr AP2 block 61 | Arr-AP2 CP1 inactive | GST-FITC bead inactive
O=C(Nc1ccc(NC(=O)c2cccs2)c(Cl)c1)c1cccs1	Arr AP2 block 55 | Arr-AP2 CP1 inactive | GST-FITC bead inactive
O=C(NCC1COc2ccccc2O1)c1ccc(NC(=O)C(c2ccccc2)c2ccccc2)cc1 (centres undefined)	Arr AP2 block 99 | Arr-AP2 CP1 inactive | GST-FITC bead inactive
CC(C)c1cc(N2CCN(C(=O)c3ccco3)CC2)n2c(nc3ccccc32)c1C#N	none
COc1ccc(CC(=O)NNC2=Nc3cccc4cccc2c34)cc1	Arr AP2 block 58 | Arr-AP2 CP1 inactive | GST-FITC bead inactive
Cc1ccc(C(=O)Nc2ccccc2C(=O)N2CCCC(C)C2)cc1 (centres undefined)	Arr AP2 block 56.1 | Arr-AP2 CP1 inactive | GST-FITC bead inactive
CCc1nnc(NC(=O)Cc2cc(OC)c(OC)c(OC)c2)s1	Arr AP2 block 70.8 | Arr-AP2 CP1 inactive | GST-FITC bead inactive
CCOc1ccccc1NC(=O)CCc1nnc2ccc(N3CCC4(CC3)OCCO4)nn12	none
CCOC(=O)c1cnn(-c2ccc(C(C)C)cc2)c1NC(=O)C1CCC1	Arr AP2 block 99 | Arr-AP2 CP1 inactive | GST-FITC bead inactive
CC(=O)N1N=C(c2ccc(Br)cc2)CC1c1cn(C)c2ccccc12 (centres undefined)	Arr AP2 block 55.0 | Arr-AP2 CP1 inactive
CNC(=O)c1ccc(-c2ccc(F)cc2)s1	none
Cc1cccc(C(C(=O)NC2CCCC2)N(C(=O)c2csnn2)C2CC2)c1 (centres undefined)	none
C(=NNc1ccc2ccccc2n1)c1ccccn1	Myeloid diff 2 inconclusive (no result: Arr AP2 block, ATG4B inh)
COc1ccc(-c2csc(NC(=O)c3c(C)noc3C)n2)cc1	none
O=C1NC(c2ccccc2)=C(c2ccc3ccccc3n2)C(c2ccccc2)N1 (centres undefined)	none
Cc1noc(C)c1COC(=O)C(c1ccccc1)c1ccccc1	none
CC1CCCC(C)N1C(=O)COC(=O)CSc1ccc([N+](=O)[O-])cc1 (centres undefined)	Arr AP2 block 75.4 | Arr-AP2 CP1 inactive | GST-FITC bead inactive
CCn1c(=O)n(CC)c2cc(N3CCCC3)c(NC(=O)c3ccc(C)c([N+](=O)[O-])c3)cc21	Arr AP2 block 70 | Arr-AP2 CP1 inactive | GST-FITC bead inactive
COc1ccccc1NS(=O)(=O)c1ccc(C)c(C(=O)NCC2(N(C)C)CCCCC2)c1	none | Arr-AP2 CP1 inactive | GST-FITC bead inactive
COc1ccc(NC(=O)/C(=C\c2cc(OC)c(OC)cc2[N+](=O)[O-])NC(=O)c2ccccc2)cc1	Arr AP2 block 59.8 | Arr-AP2 CP1 inactive | GST-FITC bead inactive
CC(C)COc1ccc(C(=O)NC(=S)Nc2ccc(CN3CCOCC3)cc2)cc1	Arr AP2 block 103 | Arr-AP2 CP1 inactive | GST-FITC bead inactive
CC(NC(=O)C(=O)N1CCCCC1)C(c1cccs1)N1CCN(c2ccccc2)CC1 (centres undefined)	none

Bioassay records from PubChem BioAssay.
